This note sets out measurements from ChEMBL document CHEMBL1150387, “Development and experimental validation of a docking strategy for the generation of kinase-targeted libraries” (J Med Chem, 2008).

For assay [1], the target named is Mitogen-activated protein kinase 1 (Homo sapiens) (UniProt P28482). Kind of assay: Inhibition of ERK2 at 10 uM by HTRF assay relative to control. The procedure, abridged: (§1)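 HTRF kinase assay, one panel of kinases. Inhibitor stock 50 µM in 100% DMSO; tested at 10 µM. ATP and substrate at final levels near Km. Final buffer: 50 mM Hepes/NaOH pH 7.4, 40 µM Na3VO4, 0.005% Tween-20, 1 mM DTT, MnCl2 or MgCl2 at kinase-dependent levels. Started by adding ATP/substrate. Reaction run at room temperature, time varied by kinase. Detection mix in 50 mM Hepes pH 7.4, 0.1% BSA, 150 mM KF, incubated ≥1 h at room temperature. Activity expressed as % of uninhibited control; n=2.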
Chain of Mitogen-activated protein kinase 1 (Homo sapiens) (P28482 whole entry): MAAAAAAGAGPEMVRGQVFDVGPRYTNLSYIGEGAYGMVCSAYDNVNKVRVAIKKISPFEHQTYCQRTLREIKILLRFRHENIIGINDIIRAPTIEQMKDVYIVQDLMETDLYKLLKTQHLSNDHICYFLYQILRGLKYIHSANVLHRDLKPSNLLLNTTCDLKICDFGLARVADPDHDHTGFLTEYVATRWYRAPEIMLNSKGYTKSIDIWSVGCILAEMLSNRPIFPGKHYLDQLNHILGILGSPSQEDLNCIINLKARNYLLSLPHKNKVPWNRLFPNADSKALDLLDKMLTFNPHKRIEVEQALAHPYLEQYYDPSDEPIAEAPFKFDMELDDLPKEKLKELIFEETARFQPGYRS
(Time-resolved FRET reads energy transfer from a long-lived donor to a nearby acceptor.)

Assay [2] has as its target Tyrosine-protein kinase Lck (Homo sapiens) (UniProt P06239). Kind of assay: Inhibition of Lck at 10 uM by HTRF assay relative to control. The gist of the method: as §1
For assay [3], the target named is Tyrosine-protein kinase Fes/Fps (Homo sapiens) (UniProt P07332). Kind of assay: Inhibition of FES at 10 uM by HTRF assay relative to control. The gist of the method: as §1
Assay [4] has as its target High affinity nerve growth factor receptor (Homo sapiens) (UniProt P04629). Kind of assay: Inhibition of TrkA at 10 uM by HTRF assay relative to control. The gist of the method:
as §1

The target in assay [5] is Tyrosine-protein kinase Lyn (Homo sapiens) (UniProt P07948). In words: Inhibition of Lyn at 10 uM by HTRF assay relative to control. The gist of the method: as §1
Chain of Tyrosine-protein kinase Lyn (Homo sapiens) (P07948 2-512 limits assumed): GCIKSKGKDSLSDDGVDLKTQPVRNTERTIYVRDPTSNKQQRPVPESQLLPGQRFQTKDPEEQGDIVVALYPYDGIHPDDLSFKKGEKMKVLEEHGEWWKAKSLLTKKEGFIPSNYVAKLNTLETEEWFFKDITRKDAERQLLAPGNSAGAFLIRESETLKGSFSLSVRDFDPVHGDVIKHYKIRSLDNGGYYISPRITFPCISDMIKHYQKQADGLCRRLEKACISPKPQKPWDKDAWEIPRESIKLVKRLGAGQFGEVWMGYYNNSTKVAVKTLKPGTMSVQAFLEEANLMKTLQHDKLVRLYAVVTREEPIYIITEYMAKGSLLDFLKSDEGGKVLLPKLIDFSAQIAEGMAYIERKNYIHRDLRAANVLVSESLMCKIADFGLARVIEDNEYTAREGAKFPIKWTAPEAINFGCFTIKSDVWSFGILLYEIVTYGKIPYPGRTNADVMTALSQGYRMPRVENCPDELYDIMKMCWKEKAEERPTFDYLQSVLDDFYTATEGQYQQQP
Assay [6] has as its target T1, Serine/threonine-protein kinase Chk1 (Homo sapiens) (UniProt O14757).
T1 sequence (whole entry): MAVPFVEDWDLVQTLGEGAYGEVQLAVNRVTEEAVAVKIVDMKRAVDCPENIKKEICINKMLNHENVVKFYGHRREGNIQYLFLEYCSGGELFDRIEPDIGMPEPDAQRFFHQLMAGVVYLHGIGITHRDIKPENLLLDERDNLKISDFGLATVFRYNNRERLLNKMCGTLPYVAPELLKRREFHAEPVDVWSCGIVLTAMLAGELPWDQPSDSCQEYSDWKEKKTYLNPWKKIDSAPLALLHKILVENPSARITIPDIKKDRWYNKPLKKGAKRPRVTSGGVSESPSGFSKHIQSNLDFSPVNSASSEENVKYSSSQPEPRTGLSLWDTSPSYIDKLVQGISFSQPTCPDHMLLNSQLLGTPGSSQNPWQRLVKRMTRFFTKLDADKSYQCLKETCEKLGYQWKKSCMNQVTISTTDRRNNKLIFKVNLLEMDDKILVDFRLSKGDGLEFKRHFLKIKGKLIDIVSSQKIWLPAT
In words: Inhibition of CHK1 at 10 uM by HTRF assay relative to control. The procedure, abridged:
as §1

The target of assay [7] is Cyclin-dependent kinase 1 (Homo sapiens) (UniProt P06493). In words: Inhibition of CDK1 at 10 uM by HTRF assay relative to control. The gist of the method:
as §1

In assay [8] the target is Protein-tyrosine kinase 6 (Homo sapiens) (UniProt Q13882). Kind of assay: Inhibition of Brk at 10 uM by HTRF assay relative to control. The procedure, abridged:
as §1

Assay [9] is described as follows: Inhibition of IRK at 10 uM by HTRF assay relative to control. The procedure, abridged:
as §1

In assay [10] the target is Cyclin-dependent kinase 2 (Homo sapiens) (UniProt P24941). Kind of assay: Inhibition of CDK2 at 10 uM by HTRF assay relative to control. The procedure, abridged:
as §1

The target in assay [11] is Ribosomal protein S6 kinase beta-1 (Homo sapiens) (UniProt P23443). In words: Inhibition of p70S6K at 10 uM by HTRF assay relative to control. The procedure, abridged:
as §1

The target of assay [12] is Insulin-like growth factor 1 receptor (Homo sapiens) (UniProt P08069). Kind of assay: Inhibition of IGF1R at 10 uM by HTRF assay relative to control. The procedure, abridged: as §1
The target in assay [13] is Tyrosine-protein kinase ABL1 (Homo sapiens) (UniProt P00519). Kind of assay: Inhibition of Abl at 10 uM by HTRF assay relative to control. The procedure, abridged: as §1
Chain of Tyrosine-protein kinase ABL1 (Homo sapiens) (P00519 whole entry): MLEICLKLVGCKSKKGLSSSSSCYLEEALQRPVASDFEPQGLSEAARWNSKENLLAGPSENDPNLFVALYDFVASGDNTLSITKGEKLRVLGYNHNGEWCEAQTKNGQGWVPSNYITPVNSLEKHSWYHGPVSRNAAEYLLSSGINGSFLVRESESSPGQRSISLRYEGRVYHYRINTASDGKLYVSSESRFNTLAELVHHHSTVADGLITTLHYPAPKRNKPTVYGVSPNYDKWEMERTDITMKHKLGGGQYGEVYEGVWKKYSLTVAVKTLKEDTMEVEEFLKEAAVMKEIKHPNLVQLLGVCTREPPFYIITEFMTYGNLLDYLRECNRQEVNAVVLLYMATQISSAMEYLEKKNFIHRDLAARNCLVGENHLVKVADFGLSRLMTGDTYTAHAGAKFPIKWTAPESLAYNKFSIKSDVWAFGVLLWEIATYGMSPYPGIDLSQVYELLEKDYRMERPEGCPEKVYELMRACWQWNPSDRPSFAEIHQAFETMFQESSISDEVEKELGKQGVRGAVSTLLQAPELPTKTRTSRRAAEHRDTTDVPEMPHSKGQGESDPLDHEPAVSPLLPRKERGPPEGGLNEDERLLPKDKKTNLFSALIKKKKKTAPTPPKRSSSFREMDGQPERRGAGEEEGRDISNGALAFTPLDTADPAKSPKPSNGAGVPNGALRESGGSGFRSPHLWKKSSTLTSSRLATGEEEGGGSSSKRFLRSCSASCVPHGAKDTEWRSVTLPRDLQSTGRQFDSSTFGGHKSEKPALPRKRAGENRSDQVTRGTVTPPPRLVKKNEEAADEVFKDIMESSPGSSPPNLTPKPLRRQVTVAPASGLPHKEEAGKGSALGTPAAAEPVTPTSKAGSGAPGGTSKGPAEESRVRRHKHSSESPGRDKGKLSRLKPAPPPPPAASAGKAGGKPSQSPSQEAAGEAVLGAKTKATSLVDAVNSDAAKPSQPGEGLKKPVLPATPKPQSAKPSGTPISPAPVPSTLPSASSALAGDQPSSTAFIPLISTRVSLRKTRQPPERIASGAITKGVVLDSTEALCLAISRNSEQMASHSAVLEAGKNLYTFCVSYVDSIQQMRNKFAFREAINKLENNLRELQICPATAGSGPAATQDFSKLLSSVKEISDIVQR
The target of assay [14] is RAC-alpha serine/threonine-protein kinase (Homo sapiens) (UniProt P31749). Kind of assay: Inhibition of AKT1/PKBalpha at 10 uM by HTRF assay relative to control. The procedure, abridged:
as §1

The target in assay [15] is Mitogen-activated protein kinase 8 (Homo sapiens) (UniProt P45983). In words: Inhibition of JNK1 at 10 uM by HTRF assay relative to control. The gist of the method: as §1
Chain of Mitogen-activated protein kinase 8 (Homo sapiens) (P45983 whole entry): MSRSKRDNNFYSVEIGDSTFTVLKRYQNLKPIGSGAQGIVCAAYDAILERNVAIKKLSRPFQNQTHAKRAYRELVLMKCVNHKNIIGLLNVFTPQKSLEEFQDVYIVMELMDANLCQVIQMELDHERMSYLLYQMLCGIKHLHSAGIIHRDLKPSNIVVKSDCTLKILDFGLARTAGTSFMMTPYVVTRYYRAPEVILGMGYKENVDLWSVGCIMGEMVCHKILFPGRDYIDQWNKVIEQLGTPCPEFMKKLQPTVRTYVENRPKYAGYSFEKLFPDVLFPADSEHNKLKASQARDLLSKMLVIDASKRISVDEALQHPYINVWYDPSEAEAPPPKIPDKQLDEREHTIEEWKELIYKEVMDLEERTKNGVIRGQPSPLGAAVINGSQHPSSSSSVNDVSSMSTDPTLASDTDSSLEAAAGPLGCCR
A short description of assay [16]: Inhibition of PKA at 10 uM by HTRF assay relative to control. The gist of the method:
as §1

Assay [17] concerns the target Rho-associated protein kinase 2 (Homo sapiens) (UniProt O75116). Kind of assay: Inhibition of ROCK2 at 10 uM by HTRF assay relative to control. The gist of the method:
as §1

Assay [18] has as its target Serine/threonine-protein kinase Chk2 (Homo sapiens) (UniProt O96017). Kind of assay: Inhibition of CHK2 at 10 uM by HTRF assay relative to control. The gist of the method: as §1
Assay [19] deals with T2, Mitogen-activated protein kinase 12 (Homo sapiens) (UniProt P53778).
T2 sequence (whole entry): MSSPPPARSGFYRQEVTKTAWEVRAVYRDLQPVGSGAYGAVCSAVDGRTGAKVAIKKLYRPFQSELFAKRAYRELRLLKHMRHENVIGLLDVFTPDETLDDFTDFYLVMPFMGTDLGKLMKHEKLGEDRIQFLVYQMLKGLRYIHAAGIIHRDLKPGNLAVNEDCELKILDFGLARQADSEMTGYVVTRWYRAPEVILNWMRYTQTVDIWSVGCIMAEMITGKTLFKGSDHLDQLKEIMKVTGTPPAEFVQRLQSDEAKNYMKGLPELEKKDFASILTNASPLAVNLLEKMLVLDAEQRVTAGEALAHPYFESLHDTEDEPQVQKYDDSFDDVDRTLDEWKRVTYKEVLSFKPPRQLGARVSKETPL
Kind of assay: Inhibition of p38-gamma at 10 uM by HTRF assay relative to control. The procedure, abridged: as §1

The target in assay [20] is Proto-oncogene tyrosine-protein kinase Src (Homo sapiens) (UniProt P12931). Kind of assay: Inhibition of Src at 10 uM by HTRF assay relative to control. The procedure, abridged: as §1

Chain of Protein-tyrosine kinase 6 (Homo sapiens) (Q13882 whole entry, looked up): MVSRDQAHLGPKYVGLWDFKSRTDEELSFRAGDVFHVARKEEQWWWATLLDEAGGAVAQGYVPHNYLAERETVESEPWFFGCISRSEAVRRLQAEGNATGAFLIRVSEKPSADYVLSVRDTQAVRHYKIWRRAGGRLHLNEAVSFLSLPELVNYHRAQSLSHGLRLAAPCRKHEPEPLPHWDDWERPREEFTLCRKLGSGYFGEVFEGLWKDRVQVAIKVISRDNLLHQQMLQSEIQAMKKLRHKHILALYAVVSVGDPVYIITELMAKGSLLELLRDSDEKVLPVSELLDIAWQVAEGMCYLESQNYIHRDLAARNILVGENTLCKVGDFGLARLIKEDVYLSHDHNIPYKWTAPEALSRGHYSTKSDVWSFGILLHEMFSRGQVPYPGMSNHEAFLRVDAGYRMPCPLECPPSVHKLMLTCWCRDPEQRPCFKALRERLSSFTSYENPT
Chain of Ribosomal protein S6 kinase beta-1 (Homo sapiens) (P23443 whole entry, looked up): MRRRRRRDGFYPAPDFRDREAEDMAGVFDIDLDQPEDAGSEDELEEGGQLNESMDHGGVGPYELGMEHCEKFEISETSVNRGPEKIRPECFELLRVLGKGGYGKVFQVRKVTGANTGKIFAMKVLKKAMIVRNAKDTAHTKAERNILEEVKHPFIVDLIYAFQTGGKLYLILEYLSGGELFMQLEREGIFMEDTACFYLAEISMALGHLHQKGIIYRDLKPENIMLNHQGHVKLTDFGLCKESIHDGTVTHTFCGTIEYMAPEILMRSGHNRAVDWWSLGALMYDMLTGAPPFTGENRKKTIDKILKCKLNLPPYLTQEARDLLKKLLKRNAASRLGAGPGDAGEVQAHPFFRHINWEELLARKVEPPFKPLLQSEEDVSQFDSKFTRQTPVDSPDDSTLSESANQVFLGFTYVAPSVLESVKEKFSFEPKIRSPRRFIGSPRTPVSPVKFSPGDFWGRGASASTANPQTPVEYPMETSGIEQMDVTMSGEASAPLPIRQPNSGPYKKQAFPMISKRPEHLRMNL
Chain of High affinity nerve growth factor receptor (Homo sapiens) (P04629 33-796 limits assumed): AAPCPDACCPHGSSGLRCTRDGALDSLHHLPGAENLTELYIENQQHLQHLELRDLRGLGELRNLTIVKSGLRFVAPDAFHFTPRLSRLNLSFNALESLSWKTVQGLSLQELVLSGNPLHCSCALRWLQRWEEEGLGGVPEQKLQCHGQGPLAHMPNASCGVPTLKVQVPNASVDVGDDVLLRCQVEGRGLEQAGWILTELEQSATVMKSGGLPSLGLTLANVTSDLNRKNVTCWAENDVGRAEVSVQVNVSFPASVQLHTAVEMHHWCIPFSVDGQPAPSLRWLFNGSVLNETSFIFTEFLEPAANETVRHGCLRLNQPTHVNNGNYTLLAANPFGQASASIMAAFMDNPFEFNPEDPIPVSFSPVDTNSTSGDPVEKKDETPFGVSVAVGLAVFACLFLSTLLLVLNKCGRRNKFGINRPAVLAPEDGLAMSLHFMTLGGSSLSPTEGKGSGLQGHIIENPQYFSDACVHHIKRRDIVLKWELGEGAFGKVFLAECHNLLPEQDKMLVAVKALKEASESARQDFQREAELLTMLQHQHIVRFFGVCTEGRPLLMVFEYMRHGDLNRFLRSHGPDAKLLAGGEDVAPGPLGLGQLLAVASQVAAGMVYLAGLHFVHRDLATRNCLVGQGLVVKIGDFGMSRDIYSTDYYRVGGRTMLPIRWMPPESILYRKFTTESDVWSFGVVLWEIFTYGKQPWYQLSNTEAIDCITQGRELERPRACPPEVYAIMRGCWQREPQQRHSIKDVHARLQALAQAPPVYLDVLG
Chain of Serine/threonine-protein kinase Chk2 (Homo sapiens) (O96017 whole entry): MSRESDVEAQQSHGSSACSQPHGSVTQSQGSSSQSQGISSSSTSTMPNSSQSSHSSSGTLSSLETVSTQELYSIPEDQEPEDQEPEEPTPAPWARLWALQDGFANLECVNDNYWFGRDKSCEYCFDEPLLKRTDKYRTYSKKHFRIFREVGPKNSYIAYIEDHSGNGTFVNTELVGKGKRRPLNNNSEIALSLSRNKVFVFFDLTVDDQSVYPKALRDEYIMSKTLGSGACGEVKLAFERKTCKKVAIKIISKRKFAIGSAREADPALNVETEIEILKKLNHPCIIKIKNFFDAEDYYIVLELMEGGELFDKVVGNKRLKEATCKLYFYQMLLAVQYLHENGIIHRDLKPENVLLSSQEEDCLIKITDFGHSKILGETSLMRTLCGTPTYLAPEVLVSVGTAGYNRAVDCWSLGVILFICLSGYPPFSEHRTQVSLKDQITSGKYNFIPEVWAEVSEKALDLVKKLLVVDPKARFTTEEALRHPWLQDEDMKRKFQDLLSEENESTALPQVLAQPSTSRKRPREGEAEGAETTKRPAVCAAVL
Chain of Cyclin-dependent kinase 1 (Homo sapiens) (P06493 whole entry, looked up): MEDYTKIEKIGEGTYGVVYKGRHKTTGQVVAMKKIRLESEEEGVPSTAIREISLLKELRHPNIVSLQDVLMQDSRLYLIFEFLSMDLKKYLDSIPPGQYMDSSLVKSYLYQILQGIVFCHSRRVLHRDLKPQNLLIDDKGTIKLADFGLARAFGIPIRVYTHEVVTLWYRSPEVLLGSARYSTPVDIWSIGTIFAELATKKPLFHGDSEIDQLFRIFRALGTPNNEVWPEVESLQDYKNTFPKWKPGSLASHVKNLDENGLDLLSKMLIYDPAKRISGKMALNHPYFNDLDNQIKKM

By inhibition is commonly meant the share of the control response that was lost under treatment. A high value points to a response far below the control. `CN(C)CC(C)(C)CNC(=O)c1cccc(Nc2nccc(Nc3ccc4ncsc4c3)n2)c1`: the inhibition in assay [1] was determined as 13%; in assay [2] it was 100%; in assay [3], 97%; in assay [4], 75%; in assay [5] it was 75%; in assay [6], 7%. The inhibition came out at 5% in [7]; 97% in assay [8]; 87% in [9]; 24% in assay [10]; 18% in assay [11]; 95% in [12]. The inhibition in assay [13] worked out at 96%; in [14], 0%; in assay [15], 97%; in [16], 12%; in assay [17], 29%; in [18], 27%. For the same compound, the inhibition turned out to be 9% in [19] and 99% in assay [20].
Take `Nc1nc(Nc2ccc3ncsc3c2)cc(N2CCC[C@H]2C(=O)NCCc2cccc(I)c2)n1`: the inhibition is 0% in assay [1]; 0% in [2]; 8% in [3]; 5% in [4]; 13% in [5]; 3% in assay [6]. For the same compound, the inhibition came out at 0% in assay [7]; 0% in assay [8]; 0% in assay [9]; 5% in assay [10]; 10% in assay [11]; 0% in [12]. Further, the inhibition is 7% in [13]; 0% in assay [14]; 0% in assay [15]; 1% in assay [16]; 1% in assay [17]; 1% in assay [18]. Moreover, the results for the inhibition in assay [19] and in assay [20] were 2% and 0%, respectively.
As for `COc1cccc(Nc2cc(N3CCC[C@H]3C(=O)NCCc3ccc(O)cc3)nc(N)n2)c1`, the inhibition turned out to be 0% in [1]; 0% in [2]; 4% in assay [3]; 7% in [4]; 6% in assay [5]; 2% in assay [6]. In addition, the inhibition in assay [7] came out at 0%; in assay [8] it was 14%; in assay [9] it was 0%; in [10], 3%; in assay [11], 7%; in assay [12], 0%. Also, the inhibition in assay [13] was 6%; in assay [14], 1%; in assay [15], 1%; in [16], 0%; in assay [17], 0%; in [18], 0%. The inhibition in assay [19] is 0%; in assay [20], 2%.
Consider `Cc1cccc(N(C)c2cc(Nc3cccc(C(=O)N(CC(C)C)CC(C)C)c3)ncn2)c1`, for which the inhibition in [1] came out at 6%; in assay [2], 0%; in assay [3] it was 7%; in [4], 9%; in [5], 2%; in assay [6], 0%. The inhibition in assay [7] was determined as 0%; in assay [8] it was 7%; in assay [9], 0%; in assay [10] it was 6%; in [11], 11%; in [12], 0%. The inhibition worked out at 10% in assay [13]; 0% in [14]; 0% in assay [15]; 2% in assay [16]; 0% in [17]; 0% in assay [18]. In addition, the inhibition in assay [19] and in assay [20] was 2% in each case.
For `O=C(NC[C@@H]1CCCO1)c1cccc(Nc2nccc(Nc3ccc4ncsc4c3)n2)c1`, the inhibition turned out to be 0% in [1]; 84% in assay [2]; 90% in assay [3]; 34% in assay [4]; 90% in assay [5]; 2% in assay [6]. Moreover, the inhibition amounted to 11% in [7]; 81% in assay [8]; 83% in assay [9]; 38% in assay [10]; 23% in [11]; 83% in [12]. Besides, the inhibition in assay [13] stood at 44%; in assay [14], 0%; in [15] it was 94%; in [16], 4%; in assay [17] it was 19%; in assay [18], 13%. In addition, the inhibition was found to be 3% in assay [19] and 97% in assay [20].
As to `O=C(C1CCN(c2nccc(Nc3ccccc3)n2)CC1)N1CC[C@@H](O)C1`, the inhibition in [1] turned out to be 0%; in assay [2] it was 0%; in assay [3], 2%; in assay [4], 12%; in [5], 14%; in [6], 4%. For the same compound, the inhibition in assay [7] amounted to 0%; in assay [8], 4%; in assay [9], 0%; in [10], 5%; in assay [11] it was 10%; in [12], 0%. Also, the inhibition in assay [13] came to 8%; in assay [14], 0%; in [15], 0%; in [16] it was 0%; in assay [17], 0%; in [18], 0%. Further, the values for the inhibition in [19] and in assay [20] were 0% and 4%, respectively.
In the case of `O=C(NC1Cc2ccccc2C1)c1cccc(Nc2ccnc(N3CCN(c4ccccc4)CC3)n2)c1`, the inhibition is 0% in assay [1]; 0% in assay [2]; 5% in assay [3]; 5% in assay [4]; 4% in [5]; 2% in assay [6]. The inhibition in [7] stood at 0%; in assay [8], 0%; in assay [9], 0%; in [10], 2%; in assay [11], 9%; in assay [12] it was 0%. In addition, the inhibition in assay [13] worked out at 11%; in assay [14], 2%; in assay [15], 0%; in assay [16] it was 0%; in assay [17] it was 1%; in [18] it was 1%. The values for the inhibition in [19] and in assay [20] were 2% and 9%, respectively.
With `Nc1nc(Nc2ccccc2)cc(N2CCC(C(=O)NCCc3ccccn3)CC2)n1`, the inhibition in assay [1] stood at 1%; in assay [2], 0%; in [3] it was 0%; in [4], 5%; in assay [5], 1%; in assay [6], 0%. Moreover, the inhibition in assay [7] turned out to be 0%; in assay [8] it was 10%; in [9], 0%; in [10] it was 17%; in [11], 5%; in [12] it was 0%. In addition, the inhibition in [13] stood at 0%; in assay [14], 0%; in assay [15], 0%; in assay [16] it was 6%; in [17], 0%; in [18], 0%. Further, the inhibition in assay [19] was found to be 6%; in [20], 0%.
As to `Cc1cccc(N(C)c2cc(Nc3cccc(C(=O)N(C)CCc4ccccn4)c3)ncn2)c1`, the inhibition was 6% in assay [1]; 10% in assay [2]; 15% in [3]; 10% in assay [4]; 14% in assay [5]; 6% in assay [6]. Besides, the inhibition in [7] worked out at 0%; in assay [8], 11%; in assay [9], 0%; in [10] it was 21%; in assay [11], 9%; in assay [12] it was 0%. Further, the inhibition was determined as 49% in assay [13]; 2% in [14]; 0% in assay [15]; 0% in assay [16]; 0% in assay [17]; 0% in assay [18]. The inhibition in assay [19] was determined as 1%; in [20], 15%.
